Experimental findings from paper PMC11626521 (RSC Advances, 2024) are described below.

Common to all, as to assay: anti-proliferation assay
The subject of one assay is HT-29. Format: cell-based, human. Particulars: read-out: IC50 HT-29; 72 h treatment, CCK8. The method in brief: (§1)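 Seeding was 4000 cells per well, with overnight adherence. Media: HGC-27 and GES-1 in RPMI 1640; HT-29 and HCT-116 in McCoy's 5A; HeLa in DMEM; all with 10% FBS and 1% penicillin–streptomycin, 37 °C, 5% CO2. Test compounds ran 0–500 μM in 3-fold dilutions for 72 h. Read-out was CCK8 (0.5 mM WST-8, 10 μM PMS) for 0.5–2 h, absorbance 450 nm, IC50 from viability. SI = IC50(GES-1)/IC50(HGC-27).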

In the next assay the test system is HeLa. Format: cell-based, human. Particulars: read-out: IC50 HeLa; 72 h treatment, CCK8. In outline:
as §1

The test system of a further assay is HCT-116. It is filed as cell-based, human. The following applies: read-out: IC50 HCT-116; 72 h treatment, CCK8. The method in brief:
as §1

The next assay deals with GES-1. It is filed as cell-based. The following applies: read-out: IC50 GES-1; normal human gastric mucosa cell line, 72 h treatment, CCK8. The method in brief: as §1
The test system of a further assay is HGC-27. Format: cell-based, human. In outline:
as §1

In the case of `O=c1[nH]cc(F)c(=O)[nH]1` [5-FU], the IC50 (usually the concentration that inhibits the measured activity by half) with HT-29 is 4.6 ± 0.55 µM; in the assay with HeLa, 3.43 ± 0.33 µM; with HCT-116, 3.32 ± 0.3 µM; in the assay with GES-1, 4.03 ± 0.19 µM; in the assay on HGC-27 (read-out: IC50 HGC-27, 72 h treatment, CCK8), 4.75 ± 0.18 µM. Besides, the “SI (GES-1/HGC-27)” value in the assay with HGC-27 (SI = IC50 (GES-1)/IC50 (HGC-27)) stood at 0.85.
